# Measurements from different studies.
# Compare with care: the assays were run in different laboratories.
# Target: Casein kinase I isoform delta (CSNK1D, Homo sapiens, UniProt P48730)
# Residues used in one study (P48730 1-294): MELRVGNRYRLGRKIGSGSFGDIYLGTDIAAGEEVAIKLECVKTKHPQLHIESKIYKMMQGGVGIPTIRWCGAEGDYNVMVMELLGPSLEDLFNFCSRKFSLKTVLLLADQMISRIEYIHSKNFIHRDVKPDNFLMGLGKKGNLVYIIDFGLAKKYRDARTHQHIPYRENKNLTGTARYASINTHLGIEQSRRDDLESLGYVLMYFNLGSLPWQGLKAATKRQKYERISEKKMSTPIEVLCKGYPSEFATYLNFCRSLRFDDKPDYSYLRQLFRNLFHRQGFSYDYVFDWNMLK
SMILES,observed,action,method,concentration,measurement,value
CO[C@@H]1[C@H](N(C)C(=O)c2ccccc2)C[C@H]2O[C@]1(C)n1c3ccccc3c3c4c(c5c6ccccc6n2c5c31)C(=O)NC4,enzyme activity,inhibitor,,1 µM,inhibition,0%
COc1ccc2oc(-c3ccc4nc(N)oc4c3)c/c(=N\c3ccccc3NC(=O)CCN)c2c1,binding,,,1 µM,remaining binding,119%
C#Cc1cnc(Nc2ccnc(CO)c2)nc1Nc1ccccc1S(C)(=O)=NC#N (stereo not drawn),cell-free assay,,,1 µM,remaining signal,100%
COc1ccc2[nH]c3c4[nH]c5ccc(OC)cc5c4c4c(c3c2c1)C(=O)NC4=O,binding,,,1 µM,remaining binding,94%
CCCCC(=O)Nc1ccc(-c2ccc3ncn(CCC)c(=O)c3c2)cn1,binding,,competition with immobilised ligand,0.5 µM,remaining binding,87%
Cc1ccc(NC(=O)c2ccnc(C(F)(F)F)c2)cc1-c1cc(OCCO)nc(N2CCOCC2)c1,binding,,,1 µM,remaining binding,99%
N#Cc1ccc(NC(=O)Nc2ccccc2)cc1,cell-free assay,,competition with immobilised ligand,25 µM,remaining binding,100%
C=CC(=O)N1CCC([C@@H]2CCNc3c(C(N)=O)c(-c4ccc(Oc5ccccc5)cc4)nn32)CC1,enzyme activity,inhibitor,,1 µM,inhibition,8%
c1cc(-c2cnn3cc(-c4ccc(OCCN5CCCCC5)cc4)cnc23)ccn1,binding,,SPR,,kon,809000 M⁻¹ s⁻¹
CC(C)S(=O)(=O)c1ccc2nccc(Nc3ccc4sc(C5CCCC5)nc4c3)c2c1,enzyme activity,inhibitor,,1 µM,activity vs control,105%
C1=C/COCc2cc(ccc2OCCN2CCCC2)Nc2nccc(n2)-c2cccc(c2)COC/1,binding,,,0.1 µM,remaining binding,100%
c1cc(Nc2cc(C3CC3)n[nH]2)nc(Nc2ccc3nc[nH]c3c2)n1,binding,,SPR,,kon,335000 M⁻¹ s⁻¹
